Most compounds without a hit are left out; they make up all but 5.8% or so of the library.
PLK1 inh: PLK1 (human) kinase inhibition. actives 0.53% (n = 97,000). P53350. AID 619. inhibition, % at 10 µM. recombinant PLK1 kinase, TR-FRET peptide phosphorylation;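 active = inhibition of 50% or more in the single-concentration screen; inactive = inhibition below 50%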;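 also: 0% = DMSO max control and 100% = H-89 dihydrochloride min control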
Cav32 inh: inhibitors of human Cav3.2 T-type calcium channel | actives 4% (n = 100,000) | O95180 | AID 449739 | B-score at 10 µM | Cav3.2-expressing cells, Fluo-4 calcium fluorescence FDSS; hits give low values;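 active = single-dose well whose peak fluorescence ratio is a statistical outlier from its plate by either plate-standardised score or position-corrected B-score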
FAK inh: blocks human focal adhesion kinase activity. actives 0.84% (n = 97,000). Q05397. AID 727. biochemical FAK kinase activity assay. inhibition, %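 (tested at 7 µM)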; in the data active = inhibition above about 19%;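 also: 0% = DMSO and 100% = reference compound high control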
Target sequence (Q05397 whole entry, looked up): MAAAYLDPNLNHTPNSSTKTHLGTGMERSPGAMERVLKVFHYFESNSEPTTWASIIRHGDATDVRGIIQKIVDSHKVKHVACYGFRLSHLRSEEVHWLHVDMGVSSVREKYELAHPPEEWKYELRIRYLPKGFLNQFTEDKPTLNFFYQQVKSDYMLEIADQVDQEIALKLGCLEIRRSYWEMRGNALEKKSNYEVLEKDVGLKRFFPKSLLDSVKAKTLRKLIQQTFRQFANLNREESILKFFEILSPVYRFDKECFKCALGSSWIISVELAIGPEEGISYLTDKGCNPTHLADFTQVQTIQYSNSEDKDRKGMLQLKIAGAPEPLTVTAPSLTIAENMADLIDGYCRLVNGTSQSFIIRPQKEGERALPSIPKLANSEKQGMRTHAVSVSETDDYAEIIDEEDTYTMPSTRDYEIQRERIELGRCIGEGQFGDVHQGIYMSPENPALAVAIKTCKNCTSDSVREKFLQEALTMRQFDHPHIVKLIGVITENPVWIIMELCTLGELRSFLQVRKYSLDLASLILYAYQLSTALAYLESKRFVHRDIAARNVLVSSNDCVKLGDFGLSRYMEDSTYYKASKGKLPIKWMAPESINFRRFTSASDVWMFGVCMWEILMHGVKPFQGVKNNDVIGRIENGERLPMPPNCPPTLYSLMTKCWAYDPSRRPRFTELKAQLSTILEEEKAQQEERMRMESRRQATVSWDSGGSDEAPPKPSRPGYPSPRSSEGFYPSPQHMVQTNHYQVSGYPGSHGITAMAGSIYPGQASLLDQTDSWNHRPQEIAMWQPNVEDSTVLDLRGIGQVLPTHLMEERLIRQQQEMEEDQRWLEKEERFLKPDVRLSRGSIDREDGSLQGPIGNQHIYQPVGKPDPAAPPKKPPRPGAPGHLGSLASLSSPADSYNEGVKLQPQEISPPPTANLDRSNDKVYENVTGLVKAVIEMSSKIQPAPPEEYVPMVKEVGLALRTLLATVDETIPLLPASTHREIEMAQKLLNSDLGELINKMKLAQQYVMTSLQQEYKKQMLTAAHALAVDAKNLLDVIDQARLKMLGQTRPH
PLK1 PBD inh: blocks phosphopeptide binding to human Plk1 polo box domain | P53350 | Plk1 PBD phosphopeptide binding, fluorescence polarization | inhibition, %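 (tested at about 20 µM)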 | actives 0.13% (n = 97,000) | AID 693; in the data active = inhibition above about 34%, passing the limit was not always enough
PTK2B oligo ant: antagonists of human Pyk2 oligomerization; actives 0.83% (n = 99,000); Q14289; Q293 cells, Pyk2 FERM NanoBiT luminescence; hits give low values; AID 1347419; z-score (the deposit names both 25 µM and 10 µM);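 active = Z-score of -3 or lower, scaled per plate to the spread of control and sample wells; inactive = z-score above -3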;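 also: negative z-score means lost luminescence so less FERM oligomerization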
Rev-RRE block: HIV Rev-RRE protein-RNA interaction inhibition; P05866; Rev peptide-RRE RNA binding, FRET; inhibition, % at 8 µM; actives 0.79% (n = 97,000); AID 704;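 active = inhibition above the screen-wide mean plus 3 SD, cut at about 35% in these data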;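 also: 0% = median DMSO wells and 100% = median Neomycin B control wells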
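Material: labelled RRE RNA duplex and labelled Rev peptide / Buffer or medium: HEPES pH 7.5 salt buffer with EDTA / Compound dosing: single point, 8 µM final nominal compound concentration / Benchmarks: DMSO low control, neomycin B high control / Timing: 5 min preincubation and 15 min binding, 25 °C / Technique: FRET fluorescence readout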
Starred values were filed as active, the others as inactive; . = no result shown.

SMILES | PLK1 inh | Cav32 inh | FAK inh | PLK1 PBD inh | PTK2B oligo ant | Rev-RRE block
CCOP(=O)(OCC)C(NC(=O)C(C)C)C(Cl)(Cl)Cl (centres undefined) | 9 | 0.2 | -5 | -12 | -0.69 | 3
CN(C)c1ccc(CN2CC=C(c3ccc(F)cc3)CC2)cc1 | -10 | -0.045 | 8 | 8 | 0.82 | -5
O=C1NC(=O)C2(C(=O)N1)C(c1ccc(F)cc1)NC(=S)NC2c1ccc(F)cc1 (centres undefined) | 0 | -0.32 | -1 | -8 | -1.1 | 4
COCCCn1c(N)c(C(=O)NCCC(C)C)c2nc3ccccc3nc21 | -10 | -3.9 | 16 | -23 | 0.33 | 6
CC(=O)O[C@@H]1[C@H]2CC[C@@H]3[C@]1(C[C@@H](OC(C)=O)[C@@]1(O)C([C@@H]4O[C@@H]4C1(C)C)[C@]3(C)O)C[C@@]2(C)O (some centres undefined) | . | 0.016 | . | . | . | .
COc1ccc(N=C(C)c2c(O)n(C3CCCCC3)c(=O)[nH]c2=O)c(OC)c1 | -4 | -0.8 | 5 | -32 | -3.4* | 13
Nc1ccccc1C(=O)OCC(=O)Nc1ccc(Br)cc1F | -13 | -2.2 | 0 | 7 | 0.2 | 3
Cc1ccc(N2C(=O)/C(=C/c3ccc(CN(CCC#N)S(C)(=O)=O)o3)C(=O)NC2=S)cc1 | -17 | 1.1 | -9 | -104 | 1.7 | 16
CCCCn1c(=O)c(C(=O)Nc2cnccn2)c(O)c2ccccc21 | -24 | -2.6* | 0 | -29 | -0.79 | 0
Nc1c(C(=O)OC2CCCCC2)c2nc3ccccc3nc2n1CC1CCCO1 (centres undefined) | -11 | . | 3 | -11 | -0.77 | 14
CCOC(=O)c1nc2ccccc2c(=O)n1-c1cccc(C)c1 | -8 | 0.54 | -4 | -34 | -0.36 | 10
Cc1ccc(C(c2nnnn2Cc2ccccc2)N2CC=C(c3ccc(F)cc3)CC2)cc1 (centres undefined) | -19 | -3.2* | -4 | -14 | -1.4 | 7
CC(C)CCn1c(=O)c(C(=O)Nc2ccccc2S(N)(=O)=O)c(O)c2ccccc21 | -17 | -5.4* | -1 | 4 | -1.1 | 4
Cc1cc(NC(=O)CCC(=O)N2CCC3(CC2)OCCO3)no1 | -4 | -0.4 | 6 | -19 | -0.13 | 12
CCCNC(=O)c1c(N)n(CC2CCCO2)c2nc3ccccc3nc12 (centres undefined) | -4 | -6.2* | 15 | 8 | 0.12 | 13
O=C(CN1CCCCC1)NCC(=O)Nc1ccc(Br)cc1C(=O)c1ccccc1 | -1 | 0.0076 | -5 | 9 | 0.39 | 2
CC1CN(O)C2CCc3nonc3C12O (centres undefined) | -7 | -0.0079 | -1 | -17 | -0.64 | 6
CC1=C(/C=C/c2ccccc2)CCN(C)C1 | -1 | 0.95 | -6 | -15 | -0.41 | -2
CC(C)OCCCNC(=O)c1c(N)n(CC2CCCO2)c2nc3ccccc3nc12 (centres undefined) | -13 | -4.5* | 4 | -1 | 0.15 | 12
OC(COCc1ccc(Cl)cc1)CN1CC=C(c2ccccc2)CC1 (centres undefined) | . | -6.6* | . | . | -0.01 | .
COc1ccc(C2SCC(=O)Nc3c2c(C)nn3-c2ccccc2)cc1 (centres undefined) | 0 | -1.3 | 0 | -7 | -1.7 | 6
O=C(Nc1ccc(F)cc1F)c1cccnc1Oc1cccc(C(F)(F)F)c1 | -9 | 0.91 | -1 | -9 | 0.38 | 7
OC(c1ccc(F)cc1)(c1ccc(F)cc1)[C@@H]1CCCN1 | -6 | . | -5 | -19 | 0.24 | -1
CC(C)CC(=O)NC(Oc1ccc(Cl)cc1)C(Cl)(Cl)Cl (centres undefined) | -8 | -6.2* | -2 | 14 | -0.01 | 2
CCOC(=O)c1c(NC(=O)c2c(N)n(CCCOC)c3nc4ccccc4nc23)sc2c1CCCC2 | -8 | 0.2 | -2 | 4 | -0.52 | 7
SMILES | PLK1 inh | Cav32 inh | FAK inh | PLK1 PBD inh | PTK2B oligo ant | Rev-RRE block
CC(=NCC1CCCO1)c1c(O)n(Cc2ccccc2)c(=O)[nH]c1=O (centres undefined) | -13 | 0.79 | -4 | -21 | 0.15 | 11
CC(C)[C@H]1C(=O)O[C@H](C(C)C)C(=O)N(C)[C@@H](C(C)C)C(=O)O[C@H](C(C)C)C(=O)N(C)[C@@H](C(C)C)C(=O)O[C@H](C(C)C)C(=O)N1C | . | -3.9* | . | . | . | .
CCN(CC)CCNC(=O)c1c(O)c2ccccc2n(Cc2ccccc2)c1=O | 0 | -0.17 | 2 | 9 | 1.5 | -3
OC(c1ccccc1)(c1ccccc1)C1CCNCC1 | -3 | -5* | 2 | -11 | . | -4
C/C=C1\CN2[C@H]3C[C@@]45c6ccccc6N(C)[C@H]4[C@@H]2CC1C3[C@H]5O (some centres undefined) | . | -4.6* | . | . | . | .
COc1ccc(Cn2c(N)c(C(=O)NCc3ccco3)c3nc4ccccc4nc32)cc1 | 55* | . | 3 | -19 | -1.9 | 30
O=C(CNC(=O)OCc1ccccc1)Nc1ccc(Br)cc1C(=O)c1ccccc1 | -2 | -5.9* | -3 | -21 | -0.19 | 6
O=C(c1csc2c1CCCCC2)N1CCC2(CC1)OCCO2 | -14 | 0.12 | 5 | 3 | 0.09 | 5
CCOCCCn1c(N)c(C(=O)Nc2sc3c(c2C(=O)OC)CCCC3)c2nc3ccccc3nc21 | 12 | -0.35 | -1 | -20 | -0.94 | 49*
CC(=Nc1ccc2c(c1)CCC2)c1c(O)n(C2CCCCC2)c(=O)[nH]c1=O | -13 | -1.4 | -2 | -3 | -0.92 | 7
O=c1[nH]c(=O)n(CCC2=CCCCC2)c(O)c1C=NCc1cccnc1 | -5 | . | -2 | 10 | -3.2* | -5
Cc1ccc(-n2nc(C)c3c2NC(=O)CSC3c2ccc3c(c2)OCO3)cc1 (centres undefined) | . | -8.4* | . | . | -0.51 | .
O=C(CNC(=O)c1ccccc1)Nc1ccc(Br)cc1C(=O)c1ccccc1 | -6 | -6.9* | 2 | 2 | -0.62 | 7
CC(C)OC(=O)c1c(N)n(CC2CCCO2)c2nc3ccccc3nc12 (centres undefined) | -15 | 0.47 | 0 | 6 | -0.01 | -3
COc1cc2c(cc1OC)C13CCN4CC5=CCOC6CC(=O)N2C1C6C5CC43 (centres undefined) (tested in a mixture with another compound) | . | 0.73 | . | . | . | .
CCOC(=O)c1c(-n2c(C)cc(/C=C3/C(=O)NC(=O)N(CC)C3=O)c2C)sc2c1CCCC2 | -11 | -3.5* | 2 | -24 | 0.04 | 6
COCCCNC(=O)c1c(NC(=O)c2ccccc2)n(Cc2ccccc2)c2nc3ccccc3nc12 | -8 | -5.7* | 1 | 15 | -0.02 | 30
